From PubChem BioAssay
This is a sample that favours compounds with a hit; in the whole collection about 4.4% have one here.
HIF activator – HIF pathway transcriptional activators, primary screen, cell-based, U2OS HRE-luciferase, luminescence | activation, % at 7.5 µM (by protocol) | AID 1910, 2009 | U2OS HRE-luciferase reporter; normalized: DMSO 0%, desferrioxamine 100% | actives 0.32% (n = 300,000);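 active = mean activation of at least 10% of the iron chelator positive control signal, with at least half of replicates also reaching 10%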
HSF-1 act – HSF-1 activators, primary screen, NIH3T3-HGL cells, MG132 stress, luminescence, single point. actives 1.7% (n = 300,000). activation, % at 9 µM. AID 504408, 2011. NIH3T3-HGL HSF-1 luciferase reporter, 8 h; 100% = twice DMSO control signal;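 active = mean replicate activation of at least 50% with a set share of replicates each reaching 50%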
Calb FLC – C. albicans growth inhibition with fluconazole, primary screen, CaCi-2 strain, Alamar Blue fluorescence. C. albicans CaCi-2 (fluconazole-resistant clinical isolate) + fluconazole, 48 h. actives 0.57% (n = 300,000). AID 1979, 2009. growth inhibition, % (test concentration not listed);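 active = growth inhibition above about 58% in most replicates, limit read from the data, passing the limit was not always enough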;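 note: all wells also contain fluconazole at 8 µg/ml as a sub-toxic cotreatment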
HSF1 inh – HSF1 inhibitors in luciferase reporter cells, primary screen, cell-based, NIH3T3, luminescence. NIH3T3-HGL HSE-luciferase, MG132-induced, luminescence 8 h; stronger effect = lower value. actives 0.77% (n = 300,000). activity change, negative = inhibition, % at 7.5 µM (by protocol). AID 2098, 2009;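 active = more than half of replicate wells show activity change below -50%, luminescence cut by over half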;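 note: luciferase reports HSF-1 transcriptional activity via heat shock element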
T cruzi repl – inhibitors of intracellular T. cruzi growth, primary screen, luminescence, NIH3T3 host cells; actives 1.4% (n = 300,000); T. cruzi beta-gal in NIH3T3, 90 h; inhibition, % (no concentration beside the values);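 active = mean inhibition across valid replicates above about 55%, limit read from the data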;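 note: signal also drops with host cell toxicity which is not excluded here; higher percent means less beta-gal luminescence so fewer parasites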
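Material: NIH/3T3 host cells with β-galactosidase reporter T. cruzi; Input: 5,000 host fibroblasts per well; Medium: DMEM, 2% fetal bovine serum; Compound: 50 nL DMSO compound solution per well; Schedule: 3 h host attachment, then at least 90 h co-culture; Detection: luminescent β-galactosidase signal after 60 min lysis.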
Numbers stand for hits; 0 = inactive; - = not tested or not shown.

SMILES | HIF activator | HSF-1 act | Calb FLC | HSF1 inh | T cruzi repl
CC(C)(C)c1ccc(OCCCC(=O)Nc2ccc(S(N)(=O)=O)cc2)cc1 | 0 | 56 | 0 | 0 | 0
CCS(=O)(=O)N1CCN(C(=O)c2ccc(-c3ccccc3)cc2)CC1 | 0 | 0 | 0 | 0 | 0
COc1cc2nc(SCc3ccc(Cl)cc3Cl)n(Cc3cccs3)c(=N)c2cc1OC | 0 | 0 | 81 | 0 | 77
COc1ccccc1N1CCN(C(CNS(=O)(=O)c2cc(F)ccc2F)c2cccnc2)CC1 (stereo not given) | 0 | 0 | 0 | 0 | 65
CCN(CCCNS(=O)(=O)c1ccc2c(c1)CCN2C(C)=O)c1cccc(C)c1 | 0 | 68.6 | 0 | 0 | 0
CC(C)(C)NC(=O)COc1ccc(S(=O)(=O)N2CCCC2)cc1 | 0 | 0 | 0 | 0 | 0
COc1ccc(C2CC(c3ccccc3)=NN2c2ccc(S(N)(=O)=O)cc2)cc1 (stereo not given) | 0 | 0 | 0 | 0 | 56.9
CSc1nnc(N2C(=O)C(O)=C(C(=O)c3ccco3)C2c2cccc(Cl)c2)s1 (stereo not given) | 0 | 0 | 0 | 0 | 0
Cc1ccccc1NC(=O)CC(C)S(=O)(=O)c1ccc2c(c1)NC(=O)CO2 (stereo not given) | 0 | 62.0 | 0 | 0 | 0
FC(F)(F)c1cccc(NC(=S)NC(c2ccccc2)c2ccccc2)c1 | 0 | 0 | 0 | 0 | 60
O=[N+]([O-])c1ccc(Cl)cc1Sc1nc2ccccc2o1 | 0 | 0 | 0 | 0 | 0
CCC(=O)NC(c1ccccc1Cl)c1c(O)ccc2ccccc12 (stereo not given) | 0 | 0 | 0 | 0 | 0
CN(C)CCCN(C(=O)c1cc2cc([N+](=O)[O-])ccc2s1)c1nc2cc3c(cc2s1)OCCO3 | 0 | 0 | 0 | 0 | 63.0
CCC1CCc2sc(C(=O)NCc3ccccn3)cc2C1 (stereo not given) | 22 | 0 | 0 | 0 | 0
O=C(COC(=O)Cc1ccccc1[N+](=O)[O-])NCC1CCCCC1 | 0 | 0 | 0 | 0 | 0
O=C(O)COn1c(-c2ccc(Cl)cc2)nc2ccc(Cl)cc21 | 0 | 92 | 0 | 0 | 0
CCCNC(=O)c1ccc2c(=O)c(O)c(-c3cccc(Br)c3)[nH]c2c1 | 0 | 0 | 113.5 | -52.2 | 0
Cc1cc(C)nc(SC/C=C/c2ccccc2)n1 | 0 | 0 | 0 | 0 | 0
O=C1Nc2ccccc2/C1=C/c1cnc(-c2ccccc2)[nH]1 | 0 | 64 | 0 | 0 | 0
COc1ccc(C(=O)Nc2cccnc2)cc1OC | 0 | 0 | 0 | 0 | 0
O=C(CSc1cccc[n+]1[O-])N1CCCCCC1 | 0 | 0 | 0 | 0 | 0
CC(CC(=O)NCCc1ccc(S(N)(=O)=O)cc1)c1ccccc1 (stereo not given) | 0 | 0 | 0 | 0 | 0
COc1ccc(-c2cc(-c3c(O)c(OC)c4occc4c3OC)[nH]n2)cc1 | 0 | 0 | 102 | 0 | 0
O=C(NCC1OCCc2ccccc21)c1cc(COc2ccc(F)cc2Cl)on1 (stereo not given) | 0 | 0 | 0 | 0 | 0
COc1ccc(C=O)cc1Cn1ccnc1C | 0 | 0 | 0 | -77.1 | 0
SMILES | HIF activator | HSF-1 act | Calb FLC | HSF1 inh | T cruzi repl
Fc1cccc(/C=N/Nc2nc3ccccc3[nH]2)c1 | 0 | 0 | 0 | 0 | 0
COc1ccc(NC(=O)c2cc3ccccc3o2)cc1 | 0 | 55 | 0 | 0 | 0
N#Cc1c(NC(=O)c2ccccc2)sc2c1CCCCC2 | 0 | 0 | 0 | 0 | 0
O=C(CNC(=O)C(c1ccccc1)c1ccccc1)N/N=C/c1ccc(O)cc1O | 11 | 0 | 0 | 0 | 0
COC(=O)c1ccc(CSc2nc3ccccc3[nH]2)o1 | 0 | 0 | 0 | 0 | 0
CC(C)(C)c1ccc(NC(=S)NCc2cccs2)cc1 | 0 | 145 | 0 | 0 | 0
O=C(Cn1c2c(sc1=O)C1c3ccccc3OCC1CS2)Nc1ccc(Cl)cc1 (stereo not given) | 0 | 0 | 0 | 0 | 0
Cc1ccc(Cn2cc(S(=O)(=O)c3ccc(Cl)cc3)c(=O)c3cc(F)ccc32)cc1 | 0 | 79 | 0 | 0 | 0
c1ccc(COc2ccc(-c3csnn3)cc2)cc1 | 0 | 0 | 0 | 0 | 0
CCOCc1c(C(=O)NC2=Nc3ccccc3NC(CC)=C2C(=O)OCC)oc2ccccc12 | 0 | 0 | 0 | 0 | 56
COC(=O)c1ccc(OC)c(CN2CCCN(Cc3cc(C)ccc3C)S2(=O)=O)c1 | 0 | 0 | 0 | 0 | 69
COC(=O)c1ccc(CSc2nnnn2-c2ccc(C)cc2C)o1 | - | 71 | 0 | 0 | 0
Cc1ccc(NNC(=O)c2ccno2)cc1Cl | 0 | 0 | 0 | 0 | 0
CCN(CC(=O)Nc1cccc(OC)c1)CC(=O)Nc1ccccc1C | 0 | 0 | 0 | 0 | 0
COc1ccc(C(C(=O)NC2CCCC2)N(C(=O)CNC(=O)c2ccco2)c2cccnc2)cc1 (stereo not given) | 0 | 0 | 0 | 0 | 0
Cc1ccc(S(=O)(=O)NCC(c2ccccc2)N2CCN(c3ccc(F)cc3)CC2)cc1 (stereo not given) | 0 | 54 | 0 | 0 | 0
CC(=O)N1CCOc2ccc(S(=O)(=O)N3CCCC(C)C3)cc21 (stereo not given) | 0 | 0 | 0 | 0 | 0
O=C(N/N=C/c1cc2c(cc1Br)OCO2)c1ccccn1 | 0 | 60 | 0 | 0 | 0
CC(C)CN(CC(C)C)S(=O)(=O)N1CCC(C(=O)NCc2ccc3c(c2)OCO3)CC1 | 0 | 0 | 0 | 0 | 0
c1ccc(N2CCN(c3nc4ccccc4[nH]3)CC2)nc1 | 0 | 63 | 0 | 0 | 0
O=C(O)c1cccc(NC(=S)NC(NC(=O)c2ccco2)C(Cl)(Cl)Cl)c1 (stereo not given) | 0 | 0 | 0 | -61.2 | 0
COn1c(-c2ccc(Cl)cc2)nc2ccc(Cl)cc21 | 0 | 111 | 0 | 0 | 0
O=C(CSc1nc2ccccc2[nH]1)N/N=C/c1ccco1 | 0 | 0 | 0 | 0 | 0
CC(=O)N=c1c(C#N)cc2c(=O)n3ccccc3nc2n1CCCOC(C)C | 0 | 0 | 0 | 0 | 0
Cc1ccc(NC(=O)c2cc(N3C(=O)C=CC3=O)ccc2N2CCOCC2)cc1Cl | 0 | 0 | 0 | 0 | 55
SMILES | HIF activator | HSF-1 act | Calb FLC | HSF1 inh | T cruzi repl
NC(N)=N/N=C/c1ccc(OCc2ccccc2)c(OCc2ccccc2)c1 | 0 | 0 | 0 | 0 | 0
Cc1cc(=S)[nH]c(=S)[nH]1 | 0 | 0 | 0 | 0 | 0
CCOC(=O)c1[nH]c(C)c(CN(C(C)=O)c2ccc(OCC)cc2)c1C | 0 | 0 | 0 | 0 | 0
COc1cc(NC(=O)COC(=O)/C=C/c2ccccc2Cl)cc(OC)c1 | 0 | 0 | 0 | 0 | 0
O=C(CCS(=O)(=O)c1ccccc1)Nc1nc(-c2ccccn2)cs1 | 0 | 0 | 0 | 0 | 0
CC(c1ccon1)N(C)Cc1cn(C)nc1-c1cccc(Cl)c1 (stereo not given) | 0 | 0 | 0 | 0 | 0
